Results published in ChEMBL document CHEMBL4513216, “Probing the Open Global Health Chemical Diversity Library for Multistage-Active Starting Points for Next-Generation Antimalarials” (ACS Infect Dis, 2020).

Test: Toxicity liver stage against HepG2, at 10uM
Assay type: cell-based
Set-up: test concentration 10 uM, cell line HepG2-A16-CD81EGFP
Conditions: human, HepG2-A16-CD81EGFP cells; read-out: INHIBITION
Method in brief: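 Uninfected HepG2-A16-CD81EGFP cells, 3 × 10^3 per well, 1536-well, plated on prespotted compound at 10 μM final, parasite-free screening media added to match infected plates; puromycin 10 μM positive, DMSO 0.5% negative; run in parallel with 48 h PbLuc assay at 37 °C, 5% CO2; viability by CellTiter-Glo luminescence, normalized to controls.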

| Compound | cytotoxicity at 10 µM |
| --- | --- |
| COc1cccc(CN2CC[C@H](c3nnc(-c4ccco4)o3)C2)c1 | -1.34% |
| CC(=O)N1CCC(NC2(Cc3cc(CC(C)C)on3)COC2)CC1 | 2.8% |
| CCc1c(C)sc2c1c(N)nc(=O)n2CCN1CCCCC1 | 9.49% |
| CC(C)(C)S(=O)(=O)c1ccc(N2CCN(c3ccccc3)CC2)nn1 | -4.81% |
| COC(=O)N1CCc2ccccc2C1C(=O)NCc1cccs1 (configuration not stated) | -0.634% |
| O=C(C1CCCC1)N1C[C@H]2CNC[C@H]2C1 | 1.47% |
| CN(C)CC(=O)N1CC2(CCN(S(=O)(=O)c3ccccc3)C2)C1 | -6.34% |
| CCS(=O)(=O)N1CCC2(CC(=O)N(c3ccccc3C)C2)C1 (configuration not stated) | 2.82% |
| Cc1ccc2c(c1)C1(CCNCC1)CC2OCC1CC1 (configuration not stated) | 6.13% |
| COCc1nnn2c1CN(C(=O)c1ccnnc1)CCC2 | -0.461% |
| CCCN(CC)C(=O)c1nc2c(n1C)CCN(Cc1ccccc1)C2 | 7.28% |
| N#Cc1ccc(OC[C@]23COC[C@H]2CN(Cc2ccccn2)C3)nc1 | -0.182% |
| CCOCC(=O)N1CCn2cc(CN(C)Cc3ccco3)nc2C1 | 4.73% |
| Cn1c(=O)c2sccc2n(CC(=O)Nc2cccc(Cl)c2)c1=O | 5.86% |
| COc1cccc2c1ccn2CC(=O)N[C@@H](CCSC)C(=O)O | 3.2% |
| COCCCNC(=O)c1cc(OC)c2ccoc2c1 | 16.9% |
| CCOc1ccc2nc(NC(=O)c3c(C(=O)O)cnn3C)sc2c1 | 6.47% |
| COCCNc1ccc(CC2CCNC2)cn1 (configuration not stated) | 9.33% |
| CC(=O)N1CCC(Cc2cnc(-c3c(C)nn(C)c3C)cn2)CC1 | -11.8% |
| CNC(=O)C1(C)CCCN(c2cnccn2)C1 (configuration not stated) | -25.3% |
| CNc1cc(C2CN(Cc3scnc3C)CCO2)nc(C)n1 (configuration not stated) | -24.7% |

| Compound | cytotoxicity at 10 µM |
| --- | --- |
| COCCC(=O)N1CCC(C(=O)c2cc(C)cnc2N)CC1 | -27.7% |
| COCC(=O)N1CCCCC1c1ccnc(Nc2cnccn2)n1 (configuration not stated) | -24.1% |
| Cc1noc(C)c1CN(C)c1nccc(C(F)(F)F)n1 | -4.73% |
| Cc1nncn1CCNC(=O)C1SCCc2sccc21 (configuration not stated) | 2.96% |
| Cc1noc(OCC(=O)N2CCCCC2C)n1 (configuration not stated) | 0.714% |
| Cc1ccc(S(=O)(=O)N2CCOCC2C#N)c(F)c1 (configuration not stated) | 9.78% |
| O=C(NCc1cc(F)cc(Br)c1)C1(O)CCSCC1 | 3.6% |
| Cc1ccnc(NC(=O)c2ccc(F)c(S(=O)(=O)NC3CC3)c2)c1 | 10.4% |
| CCN(CC)c1ccc(NC(=O)N2CCc3sccc3C2)cn1 | -5% |
| CC(Nc1cccc(COCc2ccco2)c1)C(=O)NC(N)=O (configuration not stated) | -5.65% |
| Cc1nc(Cn2cc(I)cc(C)c2=O)oc1C | 0.939% |
| Cc1ccc(NCc2ncc(C(C)(C)C)o2)c(Cl)c1 | -15.4% |
| CCC1CN(C(=O)COc2ccc(C(=O)NC3CC3)cc2)CCO1 (configuration not stated) | -4.39% |
| O=S(=O)(Nc1ncccc1F)c1cc(Cl)cc2c1OCC2 | 1.6% |
| O=C(c1c[nH]c2ccccc2c1=O)N1CCSCC1 | -5.63% |
| CCSc1cncc(N2CCC(C(=O)NC(C)C(C)C)CC2)n1 (configuration not stated) | -1.81% |
| Cc1cnn(CC2CN(CCS(=O)(=O)c3ccccc3)CCO2)c1 (configuration not stated) | -3.08% |
| CCc1noc(C(C)N2CCN(c3ccc(C#N)cn3)CC2)n1 (configuration not stated) | 4.78% |
| COCC1CN(C(=O)Cc2ccccn2)Cc2cn(CC3CC3)nc21 (configuration not stated) | -1.32% |
| COc1ccnc(N2Cc3cnc(C(C)(C)C)nc3C2)n1 | -9.85% |
| CC(C)c1nc(N2CCC(N3CCCC(O)C3)CC2)c2cnn(C)c2n1 (configuration not stated) | -127% |

| Compound | cytotoxicity at 10 µM |
| --- | --- |
| Nc1cnc(-c2cccc3ccnn23)cn1 | -1.7% |
| COCCn1ccnc1C1CCCN(C(=O)c2ccccc2C#N)C1 (configuration not stated) | -0.675% |
| COC(=O)[C@@H]1C[C@@H](NC(=O)CN2C(=O)N(C)Cc3ccccc32)CN1C | -2.62% |
| Cc1ccc(C#N)c(N2CCC3(CCC(=O)N(CC(N)=O)C3)CC2)n1 | 0.845% |
| O=C(c1ccsc1)N1CCc2c(nc(-c3ccncc3)[nH]c2=O)C1 | -1.67% |
| CC(=O)c1ccc(N2CCC3(CCC(=O)N(C4CC4)C3)CC2)nc1 | 4.36% |
| CC(NC(=O)c1coc(COc2cccc(F)c2)n1)c1nnc(N)s1 (configuration not stated) | -144% |
| Cn1c(CN2CCCCC2)nnc1C1CCCN(C(=O)CCC(N)=O)C1 (configuration not stated) | 3.94% |
| CCN(CCc1nc2cc(C)ccc2[nH]1)C(=O)[C@@H](N)Cc1c[nH]cn1 | -3.78% |
| COc1cc(F)c(CN2CCN(CC(C)C)C(=O)C2C)cc1OC (configuration not stated) | 1.63% |
| CSCc1noc(CNC(=O)C2CCN(C(=O)C3CCCC3)CC2)n1 | 9.98% |
| CN(C)[C@H]1CN(C(=O)c2ccc3sc4c(c3c2)CCNC4=O)C[C@@H]1O | -5.38% |
| CC1CCN(CCNC(=O)c2ccn(-c3ccccc3)n2)CC1 | -5.99% |
| Cc1cc(C)n(CC2CCCN2Cc2ncc(C(C)(C)C)o2)n1 (configuration not stated) | -1.64% |
| Cc1nc(C2CCCN2C(=O)CCCn2cccn2)no1 (configuration not stated) | -4.77% |
| Cc1ncsc1C(=O)NCCc1cccs1 | -15.3% |
| CCc1noc(C)c1C(=O)NCC(c1ccc(C)cc1)N(C)C (configuration not stated) | -5.57% |
| Cc1ccc(NC2CCN(C(=O)c3cc(C)no3)CC2)nn1 | -11.6% |
| CN(CC(=O)N1CCCC1c1cnn(C)c1)Cc1ccccc1 (configuration not stated) | -4.38% |
| CCc1ncc2c(n1)CN(CC(=O)Nc1cc(C)no1)CC2 | -16.9% |
| CC(C)c1nc(CN(C)C2CCN(Cc3nnc(C4CC4)o3)C2)no1 (configuration not stated) | 5.87% |

| Compound | cytotoxicity at 10 µM |
| --- | --- |
| c1ccc(CCCN2CCCC2Cn2cncn2)cc1 (configuration not stated) | -0.121% |
| CC(C)CCOCCNC(=O)Nc1ccc(F)c(C(N)=O)c1 | -11.6% |
| Cc1cc(C)n(C2CCCN(C(=O)CCOc3cccc(F)c3)C2)n1 (configuration not stated) | -5.56% |
| O=C(Nc1cnn(CCN2CCOCC2)c1)c1ccccn1 | -14.5% |
| Cc1ccc(-c2nc(CN3CCn4c(nnc4C4CC4)C3)co2)cc1 | 5.17% |
| Cc1cnn(CCNCc2cccnc2)c1 | -0.265% |
| CN1[C@@H](C(=O)NCC2CC2)C[C@H]2CN(Cc3cccc(C#N)c3)C[C@H]21 | -8.22% |
| O=C(NC1CCC1)[C@@H]1CCO[C@@H]2CCN(C3CCCC3)C[C@H]21 | 9.05% |
| Cn1ccc(C(=O)N2CCOC3(COCCN(CC4CC4)C3)C2)n1 (configuration not stated) | 7.61% |
| Cc1ccoc1C(=O)N1C[C@@H](N2CCN(C)CC2)[C@H]2OCCC[C@H]21 | 7.1% |
| CC(C)C(=O)N1CCCC2(CCCN2CC2CCCC2)C1 (configuration not stated) | 5.25% |
| CC(=O)N1CCC[C@@H](NCc2c[nH]c3ccccc23)[C@@H]1c1ccc(C)s1 | -39% |
| CCN1CCCC12CCN(C(=O)c1nccn1C)CC2 | 7.89% |
| O=S(=O)(C1CC1)N1CCOCC2(CCN(c3ccccn3)C2)C1 (configuration not stated) | 12.9% |
| COCCN1C[C@@H]2[C@@H](OC)CCN(C(=O)Cc3ccccc3)[C@@H]2C1 | 3.5% |
| Cc1ccc(C(=O)N2C[C@H]3CC[C@@H](C2)N(CC2CCC2)C3)s1 | -4.2% |
| CC(C)c1ccc(NS(=O)(=O)C=c2[nH]c(=O)n3cccc3c2=O)cc1 | -4.55% |
| O=C(C1CCOCC1)N1C[C@H]2CC(OCc3ccccc3)C[C@H]2C1 (some centres not stated) | -5.59% |
| O[C@@H]1CC(CNCc2ccc(Cl)cc2)(COc2cccnc2)C[C@@H]1O (some centres not stated) | -2.23% |
